Source: ChEMBL document CHEMBL5724801, “EUbOPEN Chemogenomics Library - Multiplex” (2024)
Values joined by “and” are separate entries in the source; they are usually repeats but may differ in a detail not shown here. Identical values can stand only once.

System: HEK-293T
Assay: Multiplex assay against HEK293T
Format: toxicity, cell-based
Conditions: human
Method in brief: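 Per cents of healthy-nucleus cells form the tubulin, mitochondrial-mass and membrane-permeability phenotype values. Live cells were stained at seeding with Hoechst33342, BioTracker Green Microtubule Cytoskeleton Dye, MitoTracker Red and Annexin V Alexa Fluor 680. After compound addition they were imaged on a CQ1 microscope at 37°C and 5% CO2, and CellPathfinder machine-learning gating split them into Hoechst high-intensity objects or normal cells, normal cells into healthy, pyknosed or fragmented nuclei, and pyknosed cells into mitotic or apoptotic.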

[1] = 12 h, 1 µM, compound concentration 1 uM
[2] = 12 h, 10 µM, compound concentration 10 uM
[3] = 24 h, 1 µM, compound concentration 1 uM
[4] = 24 h, 10 µM, compound concentration 10 uM
[5] = 48 h, 1 µM, compound concentration 1 uM
[6] = 48 h, 10 µM, compound concentration 10 uM

CN(C)CCOc1ccc(/C(=C(/CCCO)c2ccccc2)c2ccc(O)cc2)cc1
Population Apoptotic (%) [1]: 11.33% and 11.76%
Population Fragmented Nuclei (%) [1]: 1.07% and 2.99%
Population Hoechst High Intensity Objects (%) [1]: 0%
Population Membrane Permeable-Phenotype (%) [1]: 0.91% and 0%
Population Mitochondria Different-Phenotype (%) [1]: 37.73% and 15.38%
Population Mitotic Cells (%) [1]: 88.67% and 88.24%
Population Normal (%) [1]: 100%
Population Pyknosed Nuclei (%) [1]: 40.11% and 81.44%
Total Cell Count [1]: 374 and 167
Population Apoptotic (%) [2]: 12.57% and 17.97%
Population Fragmented Nuclei (%) [2]: 0.31% and 2.14%
Population Hoechst High Intensity Objects (%) [2]: 0%
Population Membrane Permeable-Phenotype (%) [2]: 0%
Population Mitochondria Different-Phenotype (%) [2]: 37.01% and 22.22%
Population Mitotic Cells (%) [2]: 87.43% and 82.03%
Population Normal (%) [2]: 100%
Population Pyknosed Nuclei (%) [2]: 59.87% and 91.43%
Population Tubulin-Different-Phenotype (%) [2]: 44.09% and 66.67%
Total Cell Count [2]: 319 and 140
Population Apoptotic (%) [3]: 20.61% and 15.97%
Population Fragmented Nuclei (%) [3]: 0.56% and 3.01%
Population Healthy Nuclei (%) [3]: 68.54% and 25.3%
Population Hoechst High Intensity Objects (%) [3]: 0.37% and 0%
Population Membrane Permeable-Phenotype (%) [3]: 1.09% and 2.38%
Population Mitochondria Different-Phenotype (%) [3]: 18.85% and 28.57%
Population Mitotic Cells (%) [3]: 79.39% and 84.03%
Population Normal (%) [3]: 99.63% and 100%
Population Pyknosed Nuclei (%) [3]: 30.9% and 71.69%
Population Tubulin-Different-Phenotype (%) [3]: 22.68% and 21.43%
Population Apoptotic (%) [4]: 44.56% and 45.71%
Population Fragmented Nuclei (%) [4]: 1.1% and 3.91%
Population Hoechst High Intensity Objects (%) [4]: 0%
Population Membrane Permeable-Phenotype (%) [4]: 1.19% and 5.56%
Population Mitochondria Different-Phenotype (%) [4]: 45.83% and 33.33%
Population Mitotic Cells (%) [4]: 55.44% and 54.29%
Population Normal (%) [4]: 100%
Population Pyknosed Nuclei (%) [4]: 52.88% and 82.03%
Population Tubulin-Different-Phenotype (%) [4]: 79.76% and 72.22%
Total Cell Count [4]: 365 and 128
Population Apoptotic (%) [5]: 11.64% and 29.47%
Population Fragmented Nuclei (%) [5]: 1.39% and 0.98%
Population Healthy Nuclei (%) [5]: 85.94% and 52.45%
Population Hoechst High Intensity Objects (%) [5]: 0.26% and 0%
Population Membrane Permeable-Phenotype (%) [5]: 6.57% and 1.87%
Population Mitochondria Different-Phenotype (%) [5]: 21.52% and 41.12%
Population Mitotic Cells (%) [5]: 88.36% and 70.53%
Population Normal (%) [5]: 99.74% and 100%
Population Apoptotic (%) [6]: 39.36% and 66.67%
Population Fragmented Nuclei (%) [6]: 0.98% and 2.22%
Population Hoechst High Intensity Objects (%) [6]: 1.92% and 1.46%
Population Membrane Permeable-Phenotype (%) [6]: 1.57% and 0%
Population Mitochondria Different-Phenotype (%) [6]: 81.82% and 77.78%
Population Mitotic Cells (%) [6]: 60.64% and 33.33%
Population Normal (%) [6]: 98.08% and 98.54%
Population Pyknosed Nuclei (%) [6]: 36.72% and 77.78%

CC(C)C[C@H](NC(=O)c1cc2ccccc2s1)C(=O)N1CCN(C(=O)[C@H](CO)NS(=O)(=O)c2ccc(Cl)cc2Cl)CC1
Population Apoptotic (%) [1]: 10.07% and 13.45%
Population Fragmented Nuclei (%) [1]: 3.47% and 8.64%
Population Healthy Nuclei (%) [1]: 52.68% and 17.9%
Population Hoechst High Intensity Objects (%) [1]: 0.31% and 0%
Population Membrane Permeable-Phenotype (%) [1]: 1.8% and 0%
Population Mitochondria Different-Phenotype (%) [1]: 37.13% and 31.03%
Population Mitotic Cells (%) [1]: 89.93% and 86.55%
Population Normal (%) [1]: 99.69% and 100%
Population Pyknosed Nuclei (%) [1]: 43.85% and 73.46%
Population Tubulin-Different-Phenotype (%) [1]: 16.17% and 48.28%
Total Cell Count [1]: 318 and 162
Population Apoptotic (%) [2]: 19.05% and 16.13%
Population Fragmented Nuclei (%) [2]: 2.43% and 2.16%
Population Hoechst High Intensity Objects (%) [2]: 0.69% and 0%
Population Membrane Permeable-Phenotype (%) [2]: 0.88% and 0%
Population Mitotic Cells (%) [2]: 80.95% and 83.87%
Population Normal (%) [2]: 99.31% and 100%
Population Pyknosed Nuclei (%) [2]: 58.33% and 89.21%
Population Tubulin-Different-Phenotype (%) [2]: 87.61% and 58.33%
Total Cell Count [2]: 290 and 139
Population Apoptotic (%) [3]: 16.78% and 26.05%
Population Fragmented Nuclei (%) [3]: 1.48% and 4.6%
Population Healthy Nuclei (%) [3]: 67.09% and 27.01%
Population Hoechst High Intensity Objects (%) [3]: 0%
Population Membrane Permeable-Phenotype (%) [3]: 2.83% and 2.13%
Population Mitochondria Different-Phenotype (%) [3]: 27.67% and 38.3%
Population Mitotic Cells (%) [3]: 83.22% and 73.95%
Population Normal (%) [3]: 100%
Population Pyknosed Nuclei (%) [3]: 31.43% and 68.39%
Population Tubulin-Different-Phenotype (%) [3]: 38.68% and 19.15%
Total Cell Count [3]: 474 and 174
Population Apoptotic (%) [4]: 47.8% and 42.62%
Population Fragmented Nuclei (%) [4]: 3.25% and 4.03%
Population Hoechst High Intensity Objects (%) [4]: 0.65% and 0%
Population Membrane Permeable-Phenotype (%) [4]: 0% and 4.76%
Population Mitochondria Different-Phenotype (%) [4]: 74.82% and 42.86%
Population Mitotic Cells (%) [4]: 52.2% and 57.38%
Population Normal (%) [4]: 99.35% and 100%
Population Pyknosed Nuclei (%) [4]: 51.62% and 81.88%
Population Tubulin-Different-Phenotype (%) [4]: 100% and 90.48%
Total Cell Count [4]: 310 and 149
Population Apoptotic (%) [5]: 11.27% and 26%
Population Fragmented Nuclei (%) [5]: 1.67% and 1.87%
Population Healthy Nuclei (%) [5]: 84.35% and 51.4%
Population Hoechst High Intensity Objects (%) [5]: 0.1% and 0.47%
Population Membrane Permeable-Phenotype (%) [5]: 6.07% and 4.55%
Population Mitochondria Different-Phenotype (%) [5]: 35.82% and 54.55%
Population Mitotic Cells (%) [5]: 88.73% and 74%
Population Normal (%) [5]: 99.9% and 99.53%
Population Apoptotic (%) [6]: 55.17% and 79.57%
Population Fragmented Nuclei (%) [6]: 2.27% and 2.56%
Population Healthy Nuclei (%) [6]: 64.87% and 37.82%
Population Hoechst High Intensity Objects (%) [6]: 0.28% and 0%
Population Membrane Permeable-Phenotype (%) [6]: 1.31% and 1.69%
Population Mitochondria Different-Phenotype (%) [6]: 97.38% and 91.53%
Population Mitotic Cells (%) [6]: 44.83% and 20.43%
Population Normal (%) [6]: 99.72% and 100%
Population Pyknosed Nuclei (%) [6]: 32.86% and 59.62%
Population Tubulin-Different-Phenotype (%) [6]: 94.32% and 98.31%
Total Cell Count [6]: 354 and 156
